Molecular target: not listed separately
Assay: Displacement of [3H]DAMGO from CCK2R-MOPR coexpressed in CHO cells

| SMILES | Ki [nM] |
| --- | --- |
| C[C@@H](NC(=O)[C@@H](N)Cc1ccc(O)cc1)C(=O)NCC(=O)N(C)[C@@H](Cc1ccccc1)C(=O)NCCO [[tyrosyl-3,5-3H(N)]-D-Ala2-Mephe4-glyol5-enkephalin] | 11 |
| CN1C(=O)[C@H](NC(=O)Nc2cccc(OCCNC(=O)COCC(=O)NCCCCCCNC(=O)COCC(=O)N[C@H]3CC[C@@]4(O)[C@H]5Cc6cc(O)cc7c6[C@@]4(CCN5C)[C@H]3O7)c2)N=C(c2ccccc2)c2ccccc21 [1-{1-Diglycoldiamide-6-[m-(R(+)-1)ureaphenoxy]ethane}-2-(N-oxymorphyldiglycoldiamide)hexane] | 16.3 |
| CN1C(=O)[C@H](NC(=O)Nc2cccc(OCCNC(=O)COCC(=O)N[C@H]3CC[C@@]4(O)[C@H]5Cc6cc(O)cc7c6[C@@]4(CCN5C)[C@H]3O7)c2)N=C(c2ccccc2)c2ccccc21 [N-{m-[R(+)-1]Ureaphenoxy}ethyl-N'-oxymorphyldiglycoldiamide] | 14.2 |
| CN1C(=O)[C@H](NC(=O)Nc2cccc(OCCNC(=O)COCC(=O)NCCNC(=O)COCC(=O)N[C@H]3CC[C@@]4(O)[C@H]5Cc6cc(O)cc7c6[C@@]4(CCN5C)[C@H]3O7)c2)N=C(c2ccccc2)c2ccccc21 [1-{1-Diglycoldiamide-2-[m-(R(+)-1)ureaphenoxy]ethane}-2-(N-oxymorphyldiglycoldiamide)ethane] | 7.3 |
| CN1C(=O)[C@H](NC(=O)Nc2cccc(OCCNC(=O)COCC(=O)NNC(=O)COCC(=O)N[C@H]3CC[C@@]4(O)[C@H]5Cc6cc(O)cc7c6[C@@]4(CCN5C)[C@H]3O7)c2)N=C(c2ccccc2)c2ccccc21 [N-{m-[R(+)-1]Ureaphenoxy}ethyldiglycolamidehydrazide-N'-oxymorphyldiglycolamidedihydrazide] | 3.9 |

Molecular target: Mu-type opioid receptor (Homo sapiens, UniProt P35372)
Sequence (P35372 whole entry): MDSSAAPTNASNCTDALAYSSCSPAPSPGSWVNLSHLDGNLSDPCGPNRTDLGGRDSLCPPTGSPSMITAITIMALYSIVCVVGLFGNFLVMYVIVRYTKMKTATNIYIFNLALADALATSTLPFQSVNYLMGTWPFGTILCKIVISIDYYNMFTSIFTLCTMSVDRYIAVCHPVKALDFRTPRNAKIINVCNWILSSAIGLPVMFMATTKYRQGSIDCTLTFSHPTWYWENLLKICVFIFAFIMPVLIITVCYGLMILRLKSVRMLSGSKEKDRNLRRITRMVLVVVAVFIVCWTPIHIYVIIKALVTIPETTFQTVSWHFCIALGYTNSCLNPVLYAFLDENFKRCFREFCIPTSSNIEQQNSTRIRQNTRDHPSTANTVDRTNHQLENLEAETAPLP
Assay: Displacement of [3H]DAMGO from mu opioid receptor expressed in CHO cells
Outline: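 Membranes came from CHO cells stably expressing MOP receptor alone or with CCK2 receptor. They were incubated with [3H]DAMGO (0.4 nM) plus increasing unlabeled ligand for 2 h at room temperature in KRH, pH 7.4, with 0.2% BSA and soybean trypsin inhibitor. Nonspecific binding was set with 1 μM DAMGO. Samples were filtered on PEI-soaked GF/C and scintillation counted; Ki and Bmax (pmol/mg protein) came from LIGAND analysis. Mean±S.E.M., 3-5 experiments.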

| SMILES | Ki [nM] |
| --- | --- |
| CNC(=O)COCC(=O)NCCCCNC(=O)COCC(=O)N[C@H]1CC[C@@]2(O)[C@H]3Cc4cc(O)cc5c4[C@@]2(CCN3C)[C@H]1O5 [2-({[(1S,5R,13R,14S,17S)-9,17-dihydroxy-4-methyl-12-oxa-4-azapentacyclo[9.6.1.0^{1,13}.0^{5,17}.0^{7,18}]octadeca-7(18),8,10-trien-14-yl]carbamoyl}methoxy)-N-(4-{2-[(methylcarbamoyl)methoxy]acetamido}butyl)acetamide] | 29.8 |

Source: BindingDB's records for doi:10.1021/jm800174p (University of Minnesota, 2009)
